This note sets out measurements from ChEMBL document CHEMBL1144185, “Synthesis and SAR study of N-(4-hydroxy-3-(2-hydroxynaphthalene-1-yl)phenyl)-arylsulfonamides: heat shock protein 90 (Hsp90) inhibitors with submicromolar activity in an in vitro assay” (Bioorg Med Chem Lett, 2008).

The source made the active and inactive calls. No cut-off for these calls is given here.

One assay addresses T1, Heat shock protein HSP90 (Homo sapiens, UniProt P07900+P08238). As to the kind of experiment: Inhibition of Hsp90 in human SKBR3 cells assessed as interaction with Cy3b-conjugated geldanamycin upto 50 uM by FP assay. The class given is cell-based. Conditions: SK-BR-3. Summed up:
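Fluorescence polarization binding assay measuring displacement of fluorescently labeled geldanamycin from the Hsp90 ATP-binding site. Compounds were tested up to a maximum of 50 µM.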
Regarding `COc1ccc2c(c1-c1cc(NS(=O)(=O)c3cc(Cl)ccc3Cl)ccc1N)OCO2`, the result was inactive.

For the molecule `COc1ccc2c(c1-c1cc(NS(=O)(=O)c3cccc(N)c3)ccc1N)OCO2`, the result was inactive.

As for `O=C(O)c1ccc(S(=O)(=O)Nc2ccccc2-c2c(O)ccc3c2OCO3)cc1`, the outcome was inactive.

For the molecule `O=S(=O)(Nc1ccc(F)c(-c2c(O)ccc3c2OCO3)c1)c1ccc(F)cc1`, the result was inactive.

For `N#Cc1cc(S(=O)(=O)Nc2ccccc2-c2c(O)ccc3c2OCO3)ccc1F`, the outcome was inactive.

As to `Nc1cccc(S(=O)(=O)Nc2ccc(F)c(-c3c(O)ccc4c3OCO4)c2)c1`, the outcome was inactive.

As for `COc1ccc(S(=O)(=O)Nc2ccc(O)c(-c3ccccc3O)c2)cc1OC`, the outcome was inactive.

`Nc1ccccc1S(=O)(=O)Nc1ccc(O)c(-c2ccccc2O)c1`: the result was inactive.

Turning to `COc1ccc2c(c1-c1cc(NS(=O)(=O)c3ccc(C)cc3)ccc1N)OCO2`, the outcome was inactive.

For the molecule `O=[N+]([O-])c1ccccc1S(=O)(=O)Nc1ccc(O)c(-c2ccccc2O)c1`, the outcome was inactive.

Consider `O=[N+]([O-])c1ccccc1S(=O)(=O)Nc1ccc(F)c(-c2c(O)ccc3c2OCO3)c1`, for which the result was inactive.

With `COc1ccc(S(=O)(=O)Nc2ccc(N)c(-c3ccccc3O)c2)cc1OC`, the result was inactive.

For `COc1ccc2c(c1-c1cc(NS(=O)(=O)c3cccc([N+](=O)[O-])c3)ccc1N)OCO2`, the result was inactive.

In the case of `O=[N+]([O-])c1cccc(S(=O)(=O)Nc2ccc(F)c(-c3c(O)ccc4c3OCO4)c2)c1`, the result was inactive.

Take `Nc1ccccc1S(=O)(=O)Nc1ccc(F)c(-c2c(O)ccc3c2OCO3)c1`: the result was inactive.

As to `O=C(O)c1cccc(S(=O)(=O)Nc2ccc(F)c(-c3c(O)ccc4c3OCO4)c2)c1`, the result was inactive.

`COc1ccc2c(c1-c1cc(NS(=O)(=O)c3ccccc3[N+](=O)[O-])ccc1N)OCO2`: the result was inactive.

Take `Cc1ccc(S(=O)(=O)Nc2ccc(O)c(-c3ccccc3O)c2)cc1`: the outcome was inactive.

For `Cc1ccc(S(=O)(=O)Nc2ccc(N)c(-c3ccccc3O)c2)cc1`, the outcome was inactive.

Consider `O=[N+]([O-])c1cccc(S(=O)(=O)Nc2ccc(O)c(-c3ccccc3O)c2)c1`, for which the outcome was inactive.

As to `N#Cc1cc(S(=O)(=O)Nc2cccc(-c3c(O)ccc4c3OCO4)c2)ccc1F`, the result was inactive.

In the case of `Nc1cccc(S(=O)(=O)Nc2ccc(O)c(-c3ccccc3O)c2)c1`, the outcome was inactive.

For the molecule `O=S(=O)(Nc1ccccc1-c1c(O)ccc2c1OCO2)c1cc(Cl)ccc1Cl`, the outcome was inactive.

Turning to `COc1ccc2c(c1-c1cc(NS(=O)(=O)c3ccccc3N)ccc1N)OCO2`, the outcome was inactive.

Regarding `Nc1ccc(NS(=O)(=O)c2ccccc2)cc1-c1c(O)ccc2ccccc12`, the outcome was inactive.

For `Nc1ccc(NS(=O)(=O)c2cc(Cl)ccc2Cl)cc1-c1ccccc1O`, the result was inactive.

Regarding `COc1ccc(S(=O)(=O)Nc2ccc(N)c(-c3c(OC)ccc4c3OCO4)c2)cc1OC`, the result was inactive.

The next assay deals with SK-BR-3. In words: cells. Conditions: Homo sapiens, SK-BR-3, 72 h.
In general, IC50 refers to the concentration that inhibits the measured activity by half. On to `O=S(=O)(Nc1ccc(O)c(-c2c(O)ccc3ccccc23)c1)c1ccc(O)cc1O`, for which the IC50 was greater than 50 µM.

For `O=S(=O)(Nc1ccc(O)c(-c2c(O)ccc3c2OCO3)c1)c1cc(Cl)ccc1Cl`, the concentration for half-maximal inhibition (IC50) amounted to 4.4 µM.

`O=S(=O)(Nc1ccc(O)c(-c2c(O)ccc3ccccc23)c1)c1cc(Cl)ccc1Cl` displayed a half-inhibitory concentration (IC50) of 6 µM.

Take `COc1ccc(O)c(O)c1-c1cc(NS(=O)(=O)c2cc(Cl)ccc2Cl)ccc1N`: the IC50 is 6 µM.

In another assay the target is T1, Heat shock protein HSP90. In words: Inhibition of Hsp90 in human SKBR3 cells assessed as Her2 degradation after 24 hrs by Western blot. It counts as cell-based. The following applies: sk-br-3.
Regarding `COc1ccc(O)c(O)c1-c1cc(NS(=O)(=O)c2cc(Cl)ccc2Cl)ccc1N`, the IC50 was 20 µM.

In another assay the target is T1, Heat shock protein HSP90. As to the kind of experiment: Inhibition of Hsp90 in human SKBR3 cells assessed as interaction with Cy3b-conjugated geldanamycin by FP assay. The class given is cell-based. Conditions: sk-br-3.
With `Cc1ccc(S(=O)(=O)Nc2ccc(F)c(-c3c(O)ccc4c3OCO4)c2)cc1`, the concentration for half-maximal inhibition (IC50) is 28 µM.

As to `Nc1ccc(NS(=O)(=O)c2cc(Cl)ccc2Cl)cc1-c1c(O)ccc2ccccc12`, the IC50 came out at 9.4 µM.

`Cc1ccc(S(=O)(=O)Nc2cccc(-c3c(O)ccc4c3OCO4)c2)cc1`: the IC50 was found to be 31.3 µM.

Consider `O=S(=O)(Nc1ccc(O)c(-c2ccccc2O)c1)c1cc(Cl)ccc1Cl`, for which the IC50 amounted to 19.4 µM.

Regarding `O=S(=O)(Nc1ccc(O)c(-c2c(O)ccc3ccccc23)c1)c1ccc(O)cc1O`, the IC50 worked out at 1.8 µM.

For the molecule `O=S(=O)(Nc1ccc(O)c(-c2c(O)ccc3ccccc23)c1)c1ccccc1`, the 50% inhibitory concentration (IC50) turned out to be 4.5 µM.

Consider `O=S(=O)(Nc1ccc(O)c(-c2c(O)ccc3c2OCO3)c1)c1cc(Cl)ccc1Cl`, for which the half-maximal inhibitory concentration (IC50) worked out at 1.7 µM.

For the molecule `N#Cc1cc(S(=O)(=O)Nc2ccc(F)c(-c3c(O)ccc4c3OCO4)c2)ccc1F`, the IC50 was 27 µM.

As to `O=S(=O)(Nc1cccc(-c2c(O)ccc3c2OCO3)c1)c1ccc(F)cc1`, the IC50 was 19.6 µM.

In the case of `O=S(=O)(Nc1cccc(-c2c(O)ccc3c2OCO3)c1)c1cc(Cl)ccc1Cl`, the IC50 amounted to 14.5 µM.

`N#Cc1ccccc1S(=O)(=O)Nc1ccc(O)c(-c2c(O)ccc3ccccc23)c1`: the IC50 worked out at 4.5 µM.

On to `COc1cc(O)ccc1S(=O)(=O)Nc1ccc(O)c(-c2c(O)ccc3ccccc23)c1`, for which the IC50 was found to be 1.3 µM.

`COc1ccc(S(=O)(=O)Nc2ccc(N)c(-c3c(O)ccc4ccccc34)c2)c(OC)c1`: the IC50 was 25 µM.

Regarding `O=[N+]([O-])c1cc(S(=O)(=O)Nc2ccc(F)c(-c3c(O)ccc4c3OCO4)c2)ccc1Cl`, the IC50 was found to be 26 µM.

As to `COc1ccc(S(=O)(=O)Nc2ccc(O)c(-c3c(O)ccc4ccccc34)c2)c(OC)c1`, the IC50 was found to be 2.5 µM.

`Nc1ccc(NS(=O)(=O)c2ccc(O)cc2O)cc1-c1c(O)ccc2ccccc12`: the IC50 is 9.5 µM.

`COc1ccc(O)c(O)c1-c1cc(NS(=O)(=O)c2cc(Cl)ccc2Cl)ccc1N`: the IC50 is 0.55 µM.
